Screening results (PubChem)
Only some compounds are listed: those with a hit (about 1.6% of all), similar ones and a draw of the others.
FLuc inhib CS = firefly luciferase enzyme inhibitors, primary screen, artefact control for luciferase-based inhibitor screens, biochemical, luminescence, ATPLite; inhibition, % at 10 µM; actives 1.5% (n = 200,000); 10 min; AID 1006, 2008;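 active = inhibition above about 50% when tested at 10 µM, limit read from the data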
Target sequence (P08659 whole entry, looked up): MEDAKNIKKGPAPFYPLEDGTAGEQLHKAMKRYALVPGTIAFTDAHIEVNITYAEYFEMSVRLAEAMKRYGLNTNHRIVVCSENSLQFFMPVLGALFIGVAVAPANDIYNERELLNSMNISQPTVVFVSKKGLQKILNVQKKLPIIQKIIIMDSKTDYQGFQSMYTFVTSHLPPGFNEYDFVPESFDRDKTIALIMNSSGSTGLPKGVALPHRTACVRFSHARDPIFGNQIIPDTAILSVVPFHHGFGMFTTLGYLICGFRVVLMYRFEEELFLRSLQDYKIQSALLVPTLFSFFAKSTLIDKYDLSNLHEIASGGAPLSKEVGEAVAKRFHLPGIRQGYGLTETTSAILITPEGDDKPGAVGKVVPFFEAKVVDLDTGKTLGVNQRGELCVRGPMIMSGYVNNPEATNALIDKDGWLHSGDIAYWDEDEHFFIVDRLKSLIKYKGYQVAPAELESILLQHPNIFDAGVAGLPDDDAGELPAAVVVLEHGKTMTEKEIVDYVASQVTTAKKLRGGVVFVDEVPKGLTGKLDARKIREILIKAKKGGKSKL
C8 TRAIL sens = viability loss with TRAIL in NB7+C8 cells, primary screen, TRAIL sensitizer project, cell-based, ATPlite luminescence; inhibition (viability loss, TRAIL sensitization), % at 10 µM; actives 1% (n = 360,000); AID 624354, 2012;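 active = compounds causing at least 50% loss of cell viability in the single-dose screen, relative to plate controls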
PPC-1+TRAIL kill = compounds killing PPC-1 cancer cells with TRAIL present, primary screen, TRAIL potentiator project, ATPLite luminescence, uHTS; actives 0.41% (n = 220,000); PPC-1 cells + TRAIL, ATPLite viability luminescence; cell killing (% activity), % at 4 µM or 5 µM;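 active = cell killing above 50% in the first pass at 4 µM, then a duplicate retest at 5 µM averaging 50% or more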
FLuc stim CS = FLuc activators, initial screening, artefact control for FLuc-dependent activation tests, biochemical, ATPlite luminescence | Luciferin 4-monooxygenase (Photinus pyralis), P08659 | ATPlite luciferase biochemical, 10 min; 0 = ATP-free wells, 1 = DMSO control | activation factor at 10 µM | 200,000 tested, under 10 active | AID 1027, 2008;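 active = luciferase activation factor, scaled between plate controls, of at least 2 with compound at 10 µM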
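Material: luciferase plus luciferin reagent, cell-free. Medium: PBS buffer for ATP. Also added: ATP substrate, dispensed from a 10.24 µM working solution in PBS. Doses: test compounds dosed from 2 mM stocks in 100% DMSO. Incubation: 10 min post-reagent at room temperature. Technique: light output (luminescence). Read-out basis: luminescence gain marking luciferase activators.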
PPC-1 tox = cytotoxicity in PPC-1 cells, confirmation, cytotoxicity control for TRAIL apoptosis potentiator project, cell-based, ATP content luminescence | PPC-1 viability, ATPlite luminescence, overnight | actives 50% (n = 1,200) | cytotoxicity, % at 5 µM | AID 1447, 2008 | shares compounds with PPC-1+TRAIL kill;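 active = reconfirmed compounds whose average cytotoxicity reaches 50% or more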
A number is an active result; n = inactive; x = not tested or not shown.

SMILES | FLuc inhib CS | C8 TRAIL sens | PPC-1+TRAIL kill | FLuc stim CS | PPC-1 tox
NC(=O)c1ccsc1NC(=O)c1ccc(N2CCCC2=O)cc1 | 93.1 | 79.7 | 77.5 | n | 74.3
C/C(=N\Nc1cccc2cccnc12)c1ccc[nH]1 | 86.2 | n | n | n | n
Cc1ccsc1/C=C/c1ccc2cccc(O)c2n1 | n | n | n | n | x
CC(=O)NCc1ccc2[nH]c(C)cc2c1 | n | n | n | n | x
Cc1cc(N2CCCCC2)n2ncc(-c3ccc(Cl)cc3)c2n1 | n | n | n | n | x
N/C(=N\OC(=O)c1cc(Cl)ccc1Cl)c1ccccn1 | 74.9 | 62.7 | 54.9 | n | 58.1
COc1ccc(-c2ccc(SC)nn2)cc1 | 93.7 | 86.1 | 76.7 | n | 68.7
CCOC(=O)C1=C(O)C(=O)N(Cc2ccc(C(C)(C)C)cc2)CC1 | n | n | n | n | x
CN(C)c1ccc(/C=C/c2ccncc2)cc1 | n | n | n | n | x
CCn1cnc2c(NCCc3cccnc3)nc(C#N)nc21 | x | n | x | x | x
O=C(Nc1ccccc1)c1cc(S(=O)(=O)N2CCCCC2)ccc1N1CCOCC1 | x | n | x | x | x
CCCCC1CCC(C(=O)N(CC(C)C)c2c(N)n(CCCC)c(=O)[nH]c2=O)CC1 (configuration not stated) | x | n | x | x | x
COc1ccc(-c2nsc3c(N4CCCCC4C)ncnc23)cc1 (configuration not stated) | 91 | 78 | 77 | n | 79
COc1ccc(-c2nc3ccccc3[nH]2)cc1 | 93.0 | 78.9 | 78.0 | n | 76.8
CC(=O)c1ccc(N=Nc2ccc(N)cc2)cc1 | x | 82.6 | 54.1 | x | 54.8
O=C(O)C1CCCCC1C(=O)N1CC=C(c2ccccc2)CC1 (configuration not stated) | n | n | n | n | x
COc1cc2ccccc2cc1C(=O)Nc1cccnc1 | n | n | n | n | n
COc1ccc(/C=C/C(=O)NC(=S)NNC(=O)Cc2cccs2)cc1 | n | n | n | n | n
Cc1ccc2nc(NC(=O)c3ccccn3)sc2c1 | 95 | 91 | 91 | n | 89
O=C(C1=NOC2(C1)C(=O)Nc1ccccc12)N1CCCCC1 (configuration not stated) | x | n | x | x | x
CCOc1ccc(C2C(C#N)=C(N)SC(N)=C2C#N)cc1OCC | n | n | n | n | n
CCn1c(N)nc2c1c(=O)n(C)c(=O)n2C | n | n | n | n | x
Clc1ccc(-c2nc(-c3ccccn3)no2)cc1Cl | 87.9 | 78.3 | 66.0 | n | 63.7
COc1ccccc1-c1nc(-c2ccccn2)no1 | 87.8 | 73.2 | 63.3 | n | 63.3
CCc1nc(N2CCN(C(C)=O)CC2)c2c3c(sc2n1)CC(C(C)(C)C)CC3 (configuration not stated) | x | n | x | x | x
SMILES | FLuc inhib CS | C8 TRAIL sens | PPC-1+TRAIL kill | FLuc stim CS | PPC-1 tox
CCC1CCc2c(sc(NC(=O)CSc3nc(-c4ccco4)cc(C(F)(F)F)n3)c2C#N)C1 (configuration not stated) | n | n | n | n | n
COc1ccc(N(CC(=O)N2CCN(Cc3ccccc3)CC2)S(C)(=O)=O)cc1Cl | x | n | x | x | x
Cn1cc(CC(=O)N2CCN(c3ccc(Cl)cc3)CC2)c2ccccc21 | n | n | n | n | n
O=C(Nc1ccccc1)Nc1cc(OCC(F)(F)F)cc(OCC(F)(F)F)c1 | n | n | n | n | n
Cc1ccccc1-c1nc(-c2ccccn2)no1 | 95.1 | 87.4 | 83.5 | n | 80.3
Cc1ccnc(NC(=O)/C=C/c2ccccc2Cl)c1 | 76.5 | 54.9 | n | n | n
Cc1ccc(C)c(Cn2c3ccccc3c3cnn(CC(=O)NCc4ccccn4)c(=O)c32)c1 | x | n | x | x | x
CC(=O)c1c(C)[nH]c(C(=O)Nc2nc(C)cs2)c1C | 89.6 | 72.9 | 66.2 | n | 65.2
CCOc1cc(/C=N/Nc2cc(C)nc(-n3nc(C)cc3C)n2)ccc1O | x | n | 58 | x | 54
COc1ccc(C/C(N)=N/OC(=O)c2ccc(Cl)cc2)cc1 | n | n | n | n | x
O=C(CSc1nnc(-c2ccccc2Cl)o1)Nc1ccccn1 | n | 52.2 | 63.2 | n | 64.8
O=C(/C=C/c1ccco1)Nc1ccc2c(c1)OCCO2 | 89 | 64 | 64 | n | 63
COc1ccc(-c2cc(=Nc3ccc(C(=O)O)cc3)c3cc(C)ccc3o2)cc1 | 58.4 | n | n | n | n
Cc1ccc(C(C)C)cc1C(=O)CC1(O)C(=O)N(C)c2ccccc21 (configuration not stated) | n | n | n | n | n
Cn1nc(-c2ccccn2)nc2c(=O)n(C)c(=O)nc1-2 | x | 96.0 | n | x | n
CCOC(=O)C1=C(C)OC(N)=C(C#N)C1c1c(C)nn(-c2ccc(C)cc2)c1Cl (configuration not stated) | n | x | n | n | x
COc1cccc(N=c2oc3ccc(OC)cc3cc2-c2nc3ccccc3[nH]2)c1 | n | 62.9 | n | n | n
CCN(CC)c1ccc(C2N(C(=O)N3CCOCC3)CCN2S(=O)(=O)c2ccc(C)cc2)cc1 (configuration not stated) | n | n | n | n | n
O=C1C=C(O)c2cccc3cccc1c23 | x | n | x | x | x
COc1ccc(C2=CSC3=NCCN23)cc1[N+](=O)[O-] | x | n | x | x | x
COc1ccccc1/C=N/N1C(=O)C2C3C=CC(CC3)C2C1=O (configuration not stated) | n | n | n | n | x
COc1ccc(CN(C)C(=O)C(Cc2ccccc2)NC(=O)c2ccccc2)cc1F (configuration not stated) | x | n | x | x | x
O=C(NC1CC1)c1cccc(Nc2ccc(-c3ccc4c(c3)OCCO4)nn2)c1 | 83 | 72 | 69 | n | 66
Cc1cccc(-n2ncc3c(N(C)C4CCCCC4)ncnc32)c1 | x | 87.8 | 79.8 | x | 81.6
COc1cccc2c1C(=O)c1c(O)c3c(c(O)c1C2=O)CC(O)(C(=O)CO)CC3OC1CC(N(C)C)C(O)C(C)O1 (configuration not stated) | x | n | x | x | x
SMILES | FLuc inhib CS | C8 TRAIL sens | PPC-1+TRAIL kill | FLuc stim CS | PPC-1 tox
O=C(COC(=O)c1ccc(S(=O)(=O)NCc2ccco2)cc1)NCc1ccccc1 | x | n | x | x | x
CN(CCOc1ccccc1)CC(=O)Nc1ccc([N+](=O)[O-])cc1Cl | n | n | n | n | x
CC(C)C[C@H]1CNC(=O)C(=O)N1C[C@H](C)NC(=O)Cc1ccccc1 | x | n | x | x | x
O=[N+]([O-])c1ccc(S(=O)(=O)c2ccccc2)nc1 | x | n | x | x | x
O=C(COc1ccc(Cl)cc1)OCC(=O)N1CCCc2ccccc21 | n | n | n | n | x
C#CC(=O)N(c1ccc(OC)cc1OC)C(C(=O)NC1CCCC1)c1cccs1 (configuration not stated) | n | 92.8 | 97.0 | n | 96.0
CCN(CC)c1ccc(C=Nc2ccc(N(C)C)cc2)c(O)c1 | n | n | n | n | x
NC(=O)c1ccsc1NC(=O)c1ccc2c(c1)CCCC2 | 90.8 | 85.3 | 78.3 | n | 75.6
O=C(Nc1nc2ccc(Cl)cc2s1)c1cccc(N2C(=O)CCC2=O)c1 | x | n | x | x | x
Cc1ccc(C(=O)N/N=C\C=C\c2ccccc2[N+](=O)[O-])cn1 | n | n | n | n | x
O=C(NNC(=S)Nc1cccc2ccccc12)c1cccc(Br)c1 | n | n | n | n | x
COc1ccc(-c2nc(-c3ccncc3)no2)cc1 | x | n | x | x | x
CCC(=O)N(C1=C(NC)C(=O)c2ccccc2C1=O)C(C)C | n | n | n | n | x
